Screens from PubChem BioAssay.
Apaf1 activ: activators of human Apaf-1 apoptosome, primary screen, biochemical, DEVD-Rh110 fluorescence, uHTS; Apoptotic protease-activating factor 1 (Homo sapiens), O14727; Apaf-1 apoptosome caspase-3 activation; active compounds read low; activity change, negative = activation, % at 20 µM; 330,000 tested, 0.31% active; AID 489031, 2010;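 active = activity change at or below -40% at 20 µM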
Target sequence (O14727 whole entry, looked up): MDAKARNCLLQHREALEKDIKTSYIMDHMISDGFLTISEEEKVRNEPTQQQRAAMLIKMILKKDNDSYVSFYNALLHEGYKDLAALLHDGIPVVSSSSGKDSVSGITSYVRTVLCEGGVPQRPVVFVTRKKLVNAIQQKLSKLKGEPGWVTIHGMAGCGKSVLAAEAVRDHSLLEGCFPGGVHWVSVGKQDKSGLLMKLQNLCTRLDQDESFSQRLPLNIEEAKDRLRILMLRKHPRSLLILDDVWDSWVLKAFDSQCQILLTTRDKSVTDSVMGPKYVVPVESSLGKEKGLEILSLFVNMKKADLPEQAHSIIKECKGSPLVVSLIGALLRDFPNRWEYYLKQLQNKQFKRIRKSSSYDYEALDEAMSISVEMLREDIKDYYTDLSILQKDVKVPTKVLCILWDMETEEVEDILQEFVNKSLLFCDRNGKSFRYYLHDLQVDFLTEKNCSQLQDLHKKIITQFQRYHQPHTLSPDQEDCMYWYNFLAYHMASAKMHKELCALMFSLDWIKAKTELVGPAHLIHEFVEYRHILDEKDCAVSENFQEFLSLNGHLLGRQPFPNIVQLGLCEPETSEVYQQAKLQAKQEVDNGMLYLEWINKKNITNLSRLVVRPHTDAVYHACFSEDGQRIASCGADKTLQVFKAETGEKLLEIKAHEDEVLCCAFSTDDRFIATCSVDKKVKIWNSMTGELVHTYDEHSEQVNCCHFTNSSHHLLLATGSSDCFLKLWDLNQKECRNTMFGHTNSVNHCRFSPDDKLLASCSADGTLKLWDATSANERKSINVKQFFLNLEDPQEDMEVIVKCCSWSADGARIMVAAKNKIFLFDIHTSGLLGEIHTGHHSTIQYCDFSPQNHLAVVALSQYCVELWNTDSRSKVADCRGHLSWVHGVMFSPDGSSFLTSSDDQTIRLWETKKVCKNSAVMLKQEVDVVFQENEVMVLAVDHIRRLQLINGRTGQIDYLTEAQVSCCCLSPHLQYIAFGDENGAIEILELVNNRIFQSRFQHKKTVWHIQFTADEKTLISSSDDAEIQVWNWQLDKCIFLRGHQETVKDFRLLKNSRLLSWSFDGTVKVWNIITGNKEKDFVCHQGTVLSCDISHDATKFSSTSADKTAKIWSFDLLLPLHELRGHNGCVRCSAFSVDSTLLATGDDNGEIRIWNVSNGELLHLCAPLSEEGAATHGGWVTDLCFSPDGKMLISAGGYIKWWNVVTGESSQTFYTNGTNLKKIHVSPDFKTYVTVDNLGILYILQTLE
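system = biochemical Apaf-1 apoptosome reconstitution | buffer or medium = 20 mM HEPES pH 7.5 with CHAPS, BSA | also added = dATP and cytochrome c as apoptosome triggers, (Z-DEVD)2-Rh110 substrate | incubation = 30 min compound preincubation and 50 min reaction, both room temperature | measured by = fluorescence, 540 nm emission, 480 nm excitation | read-out basis = Caspase-3 cleavage activity downstream of Apaf-1 activation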
Rh110 interf act: Rh110 fluorescence interference by putative Apaf-1 activators, confirmation, artefact control for Apaf-1 activator project, biochemical, 20 µM | shares compounds with Apaf1 activ | quenched caspase reaction, Ex480/Em540 | fluorescence interference (activity change), % at 20 µM, hits read low | 980 tested, under 10 active | AID 504616, 2011;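 active = mean activity change at or below -40% when tested at 20 µM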
Apaf-1 act conf2: Apaf-1 activators, single-dose retest, confirmation, biochemical, fluorescence, DEVD-Rh110, 20 µM; shares compounds with Apaf1 activ; reconstituted apoptosome caspase-3 activity; active compounds read low; activity change, negative = activation, % at 20 µM; 980 tested, 5% active;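 active = mean activity change at or below -40%, meaning activation of 40% or more, at 20 µM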
Apaf1 act interf: fluorescence interference of Apaf-1 activator hits, dose response, artefact control for Apaf-1 activator project; AID 588592, 2011; shares compounds with Apaf1 activ; EC50, µM; 55 tested, under 10 active; fluorescence interference counterscreen, Apaf-1 activator assay; call rule not given here
* marks the source's active call; other numbers are inactive results. The list is a sample of the results.

For CCN(CC)c1nc(OCCNC(=O)Nc2ccccc2)nc(N(CC)CC)n1 the results were Apaf1 activ -51.8*, Rh110 interf act -1.9 and Apaf-1 act conf2 17.0.
For CCn1c(=NC(=O)c2ccco2)sc2cccc(F)c21 the results were Apaf1 activ -431.5*, Rh110 interf act 12.0 and Apaf-1 act conf2 13.9.
Screening O=C(CCS(=O)(=O)c1ccc(Br)cc1)NCc1ccco1 returned Apaf1 activ -87.6*, Rh110 interf act 8.7, Apaf-1 act conf2 -51.3* and Apaf1 act interf >100.
`NC1=NC[C@H](Cc2ccc(O)cc2)N1CCC12CC3CC(CC(C3)C1)C2` gave Apaf1 activ 49.4.
`CC(C)(CS(=O)(=O)[O-])NC(=O)CC[N+](C)(C)CCO` gave Apaf1 activ -597.6*, Rh110 interf act 7.6, Apaf-1 act conf2 -128.0* and Apaf1 act interf >100.
`CCCc1[nH]nc2c1C(c1ccc(OC)c(CSC3=NCCS3)c1)C(C#N)=C(N)O2` (stereo not given) gave Apaf1 activ 41.0.
Screening CCN(CC(=O)Nc1ccc2c(c1)OCCO2)S(=O)(=O)c1ccc(C)cc1 returned Apaf1 activ -77.8*, Rh110 interf act -6.1 and Apaf-1 act conf2 11.1.
For COc1ccc2nc3ccccc3nc2c1N the results were Apaf1 activ 92.3.
Screening CC(C)c1ccc(NC(=S)Nc2cccc3ccccc23)cc1 returned Apaf1 activ 84.0.
For Cc1cc(C(C)(C)CC(C)(C)C)ccc1OCCOCC[N+](C)(C)Cc1ccccc1 the results were Apaf1 activ 85.8.
C[C@H](CO)N1C[C@H](C)[C@@H](CN(C)Cc2ccc(Oc3ccccc3)cc2)Oc2c(NC(=O)C3CC3)cccc2C1=O was read as Apaf1 activ 43.4.
`CCCCCCCCCCCCOC(=O)C[N+](C)(C)C` gave Apaf1 activ 46.2.
`COc1ccc(-n2nc(C(=O)NCC(=O)NC3CCCC(C)C3C)c3ccccc3c2=O)c(OC)c1` (stereo not given) gave Apaf1 activ 55.1.
`COCCn1c(N)c(C(=O)NCC2CCCO2)c2nc3ccccc3nc21` (stereo not given) gave Apaf1 activ 75.1.
For CCN1/C(=C/c2ccc3cc(C)ccc3[n+]2CC)Sc2cc(C)c(C)cc21 the results were Apaf1 activ 64.5.
O=C(NC(C(=O)N/N=C/c1cc([N+](=O)[O-])ccc1O)c1n[nH]c(=O)c2ccccc12)c1ccccc1 (stereo not given) was read as Apaf1 activ -438.5*.
For CCOC(=O)c1cnc(SCC(=O)N2CCN(C(=O)c3ccco3)CC2)nc1N the results were Apaf1 activ -93.1*, Rh110 interf act 1.2 and Apaf-1 act conf2 9.9.
O=C1C=C(N2CCCCC2)c2ccccc2C1=O was read as Apaf1 activ 97.6.
For CC(=O)Nc1ccc(N2CC(C)(C)C2=O)cc1 the results were Apaf1 activ -58.1*, Rh110 interf act 5.8 and Apaf-1 act conf2 11.5.
O=c1[nH]c(Nc2ccc(F)cc2)cc2ccccc12 was read as Apaf1 activ 95.1.
For C=C(C)C(=O)Nc1cccc(C2=NOC3(C2)C[C@@H](C(N)=O)N(C(=O)c2ccc(Cl)cc2)C3)c1 (stereo not given in full) the results were Apaf1 activ -204.2*, Rh110 interf act 12.0, Apaf-1 act conf2 -126.6* and Apaf1 act interf >100.
Screening O=C(c1ccccc1)C(O)c1ccccc1 (stereo not given) returned Apaf1 activ -40.9*, Rh110 interf act 4.1 and Apaf-1 act conf2 4.2.
`N#C/C(=C\c1ccc(OCc2ccc(Cl)cc2)cc1)C(=O)Nc1cccc(C(=O)O)c1` gave Apaf1 activ -202.4*, Rh110 interf act 13.1, Apaf-1 act conf2 -71.2* and Apaf1 act interf >100.
COCCCC/C(=N\OCCN)c1ccc(C(F)(F)F)cc1 was read as Apaf1 activ 44.4.
Screening O=C(NCc1ccccc1)c1ccc(CN(c2ccccn2)S(=O)(=O)c2ccccc2)cc1 returned Apaf1 activ -114.7*, Rh110 interf act 4.0 and Apaf-1 act conf2 2.3.
Screening Cc1ccc(C)c(N2CCN(S(=O)(=O)c3cn(C)cn3)CC2)c1 returned Apaf1 activ -77.7*, Rh110 interf act -4.0 and Apaf-1 act conf2 7.7.
For COc1ccccc1Nc1cc2cc(Br)ccc2c(=O)[nH]1 the results were Apaf1 activ 96.8.
Screening C#CCOCCOCCOCCNc1nc(N2CCN(C(=O)CCCCCCCCCCNC(=O)[C@@H](CCSC)n3cc(CCO)nn3)CC2)nc(N2CCN(C(=O)CCCCCCCCCCNC(=O)[C@H](CO)n3cc(CCCCCN)nn3)CC2)n1 returned Apaf1 activ 71.1.
For CC(=O)c1ccc(NC(=S)Nc2cccc3cnccc23)cc1 the results were Apaf1 activ 96.3.
Screening COc1ccc(OCCNc2c([N+](=O)[O-])c(=O)oc3ccccc23)cc1 returned Apaf1 activ 73.3.
S=c1nc[nH]c2nc[nH]c12 was read as Apaf1 activ 2.3.
`O=C1C(=C(O)c2ccccc2)C(=O)c2ccccc21` gave Apaf1 activ 41.5.
CN1CCN(S(=O)(=O)c2ccc(N3CCN(C(c4ccccc4)c4ccccc4)CC3)nc2)CC1 was read as Apaf1 activ -77.6*, Rh110 interf act -2.5 and Apaf-1 act conf2 11.4.
Cc1ccccc1N=Cc1cccc(O)c1O was read as Apaf1 activ 73.8.
For O=C(NCc1cccs1)c1cccc(S(=O)(=O)N2CCCCC2)c1 the results were Apaf1 activ 54.8.
For CCN1C(=O)CC(c2ccccc2)N(C2CCCC2)c2nc(Nc3ccc(C(=O)NC4CCN(C)CC4)cc3OC)ncc21 (stereo not given) the results were Apaf1 activ 69.5.
CCN(c1ccccc1)S(=O)(=O)c1ccc(Cl)c(NC(=O)CN2CCN(C)CC2)c1 was read as Apaf1 activ 51.5.
Screening C=C(C)C(=O)Nc1cccc(C2=NOC3(C2)C[C@@H](C(N)=O)N(C(=O)c2cc([N+](=O)[O-])cc([N+](=O)[O-])c2C)C3)c1 (stereo not given in full) returned Apaf1 activ -106.8*, Rh110 interf act -2.6, Apaf-1 act conf2 -128.3* and Apaf1 act interf >100.
Cc1[nH]n(-c2ccc([N+](=O)[O-])cc2)c(=O)c1/C=N/N1CCOCC1 was read as Apaf1 activ 44.5.
For CC(=O)CC(c1ccccc1)c1c(O)c2ccccc2oc1=O (stereo not given) the results were Apaf1 activ 3.9.
COc1ccc(NC(=O)c2c[nH]n3c(=O)cc(C4CCN(C(=O)OC(C)(C)C)CC4)nc23)cc1Cl was read as Apaf1 activ 41.7.
`CC(C)N1CCc2c(sc(NC(=O)c3cc(-c4cccs4)nc4ccccc34)c2C(N)=O)C1` gave Apaf1 activ 61.1.
NCCc1cnc[nH]1 was read as Apaf1 activ 3.0.
